43 molecules from ChEMBL document CHEMBL1138870, “In vitro and in vivo efficacy and in vitro metabolism of 1-phenyl-3-aryl-2-propen-1-ones against Plasmodium falciparum” (Bioorg Med Chem Lett, 2006) can be followed below.

For series [1], the system named is Plasmodium falciparum. The experiment in a line: Antimalarial activity against Plasmodium falciparum W2. The format is functional, organism-based. A digest of the protocol: (§1)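 Cultured P. falciparum parasites were exposed to compound, and inhibition of [³H]hypoxanthine uptake was measured to give the IC50. Values come from a single experiment.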
The subject of series [2] is Plasmodium falciparum. The experiment in a line: Antimalarial activity against Plasmodium falciparum D6. Type of series: functional, organism-based. Put shortly:
as §1

Series [3] relates to Plasmodium falciparum. Kind of series: Resistance index, IC50 of Plasmodium falciparum W2/IC50 Plasmodium falciparum D6. Type of series: ADME, organism-based. The note with it: in vitro. Put shortly:
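Ratio of IC50 against P. falciparum W2 to IC50 against strain D6. Each IC50 comes from in vitro inhibition of [3H]hypoxanthine uptake by the parasites, with values from a single experiment.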

For `COc1ccc(C(=O)/C=C/c2ccnc3ccccc23)c(F)c1`, the results for the IC50 in series [1] and in series [2] were 4.5 µM and 2.4 µM, respectively. Also, the “Ratio IC50” value in series [3] came to 1.9.
For `COc1ccc(C(=O)/C=C/c2ccc3ccccc3n2)c(OC)c1OC` the same measures were 3.3 µM, 2.9 µM and 1.1.
In the case of `O=C(/C=C/c1ccnc2ccccc12)c1ccc(Cl)cc1Cl`, the IC50 (in general, the concentration that gives 50% inhibition) in series [1] is 18 µM; in series [2] it was 6.2 µM. Moreover, the “Ratio IC50” value in series [3] was 2.9.
For the molecule `COc1ccc(C(=O)/C=C/c2cnc3ccccc3c2)c(OC)c1OC`, the IC50 in series [1] amounted to 2.8 µM; in series [2] it was 6.7 µM. In series [3], the “Ratio IC50” value is reported as 0.42.
Turning to `COc1ccc(C(=O)/C=C/c2cnc3ccccc3c2)cc1F`, the IC50 turned out to be 2.7 µM in series [1] and 1.6 µM in series [2]. Moreover, the “Ratio IC50” value in series [3] is 1.7.
Regarding `COc1cccc(OC)c1C(=O)/C=C/c1cccc2ccccc12`, the results for the IC50 in series [1] and in series [2] were 3.1 µM and 3.2 µM, respectively. In series [3], the “Ratio IC50” value stood at 0.97.
On to `COc1cc(OC)cc(C(=O)/C=C/c2cnc3ccccc3c2)c1`, for which the IC50 was determined as 4.3 µM in series [1] and 11 µM in series [2]. For the same molecule, the “Ratio IC50” value in series [3] stood at 0.39.
With `COc1cc(C(=O)/C=C/c2cccc3ccccc23)cc(OC)c1OC`, the values for the IC50 in series [1] and in series [2] were 4.8 µM and 5.2 µM, respectively. Also, the “Ratio IC50” value in series [3] is 0.92.
Take `COc1ccc(C(=O)/C=C/c2ccc3ccccc3n2)cc1F`: the IC50 in series [1] is 5.3 µM; in series [2] it was 1.3 µM. The “Ratio IC50” value in series [3] turned out to be 4.1.
As to `O=C(/C=C/c1cnc2ccccc2c1)c1ccc(Cl)cc1Cl`, the values for the IC50 in series [1] and in series [2] were 6.3 µM and 7.9 µM, respectively. Besides, the “Ratio IC50” value in series [3] came to 0.8.
For `O=C(/C=C/c1ccc2ccccc2n1)c1ccc(F)cc1F` the same measures were 1.3 µM, 2.3 µM and 0.57.
Regarding `COc1cccc(OC)c1C(=O)/C=C/c1ccnc2ccccc12`, the IC50 in series [1] was found to be 5.7 µM; in series [2] it was 13 µM. Further, the “Ratio IC50” value in series [3] stood at 0.44.
For `COc1cc(C(=O)/C=C/c2ccc3ccccc3c2)cc(OC)c1OC`, the IC50 in series [1] is 6 µM; in series [2] it was 6.6 µM. For the same molecule, the “Ratio IC50” value in series [3] is 0.91.
Consider `COc1ccc(C(=O)/C=C/c2ccc3ccccc3n2)c(OC)c1`, for which the IC50 in series [1] was found to be 1.2 µM; in series [2], 2 µM. Further, the “Ratio IC50” value in series [3] worked out at 0.6.
As to `COc1ccc(OC)c(C(=O)/C=C/c2cnc3ccccc3c2)c1`, the concentration for half-maximal inhibition (IC50) in series [1] is 2.7 µM; in series [2], 2 µM. Moreover, the “Ratio IC50” value in series [3] was 1.4.
With `COc1ccc(Cl)cc1C(=O)/C=C/c1cnc2ccccc2c1`, the IC50 was 0.59 µM in series [1] and 0.95 µM in series [2]. Also, the “Ratio IC50” value in series [3] stood at 0.62.
`COc1ccc(C(=O)/C=C/c2ccnc3ccccc23)cc1Cl`: the IC50 is 0.95 µM in series [1] and 1.8 µM in series [2]. The “Ratio IC50” value in series [3] is 0.53.
The matching figures for `O=C(/C=C/c1cnc2ccccc2c1)c1ccc(Cl)c(Cl)c1`: 12 µM, 3.1 µM and 3.9.
For `COc1ccc(C(=O)/C=C/c2cccc3ccccc23)cc1` the same measures were 10 µM, 9.1 µM and 1.1.
As to `O=C(/C=C/c1cnc2ccccc2c1)c1ccc(F)cc1F`, the IC50 came out at 6.2 µM in series [1] and 5 µM in series [2]. In addition, the “Ratio IC50” value in series [3] was 1.2.
As for `COc1ccc(C(=O)/C=C/c2cccc3ccccc23)c(OC)c1`, the figures for the IC50 in series [1] and in series [2] were 4.6 µM and 4.9 µM, respectively. In addition, the “Ratio IC50” value in series [3] was found to be 0.94.
For `COc1ccc(C(=O)/C=C/c2ccc3ccccc3c2)cc1OC` the same measures were 7.7 µM, 9.8 µM and 0.79.
Turning to `COc1ccc(OC)c(C(=O)/C=C/c2ccc3ccccc3c2)c1`, the IC50 in series [1] is 5 µM; in series [2], 5.5 µM. For the same molecule, the “Ratio IC50” value in series [3] stood at 0.91.
`COc1ccc(OC)c(C(=O)/C=C/c2cccc3ccccc23)c1`: the IC50 in series [1] was determined as 2.8 µM; in series [2], 2.9 µM. Also, the “Ratio IC50” value in series [3] worked out at 0.97.
Regarding `COc1ccc(C(=O)/C=C/c2cnc3ccccc3c2)c(F)c1`, the IC50 in series [1] came to 3.1 µM; in series [2], 2.1 µM. Besides, the “Ratio IC50” value in series [3] turned out to be 1.5.
Turning to `COc1ccc(C(=O)/C=C/c2ccnc3ccccc23)c(OC)c1OC`, the IC50 in series [1] is over 14 µM; in series [2], 2.6 µM.
`COc1ccc(C(=O)/C=C/c2ccc3ccccc3c2)c(OC)c1`: the values for the IC50 in series [1] and in series [2] were over 16 µM and 8.7 µM, respectively.
In the case of `COc1ccc(C(=O)/C=C/c2ccc3ccccc3n2)cc1`, the IC50 in series [1] was over 17 µM; in series [2], 4.7 µM.
As to `O=C(/C=C/c1ccnc2ccccc12)c1ccc(F)c(F)c1`, the IC50 in series [1] was found to be 5.7 µM; in series [2], 9.4 µM. For the same molecule, the “Ratio IC50” value in series [3] stood at 0.61.
Consider `COc1ccc(F)cc1C(=O)/C=C/c1cnc2ccccc2c1`, for which the IC50 in series [1] amounted to 1.1 µM; in series [2] it was 0.46 µM. Further, the “Ratio IC50” value in series [3] turned out to be 2.4.
As to `COc1ccc(C(=O)/C=C/c2cccc3ccccc23)c(OC)c1OC`, the IC50 in series [1] was 5.8 µM; in series [2], 4.3 µM. Also, the “Ratio IC50” value in series [3] is recorded as 1.3.
Take `COc1ccc(C(=O)/C=C/c2ccnc3ccccc23)c(OC)c1`: the IC50 in series [1] was found to be 2 µM; in series [2] it was 3 µM. Besides, the “Ratio IC50” value in series [3] was found to be 0.67.
Turning to `COc1ccc(C(=O)/C=C/c2cnc3ccccc3c2)c(OC)c1`, the results for the IC50 in series [1] and in series [2] were 3.3 µM and 4.8 µM, respectively. The “Ratio IC50” value in series [3] is 0.7.
The matching figures for `COc1cc(OC)cc(C(=O)/C=C/c2ccc3ccccc3c2)c1`: 9.5 µM, 7.4 µM and 1.3.
The matching figures for `COc1cc(F)ccc1C(=O)/C=C/c1cnc2ccccc2c1`: 1.5 µM, 1.1 µM and 1.4.
`COc1ccc(OC)c(C(=O)/C=C/c2ccnc3ccccc23)c1`: the half-maximal inhibitory concentration (IC50) came to 7.3 µM in series [1] and 3 µM in series [2]. In series [3], the “Ratio IC50” value amounted to 2.4.
As for `COc1ccc(F)cc1C(=O)/C=C/c1ccnc2ccccc12`, the IC50 in series [1] was found to be 4.1 µM; in series [2], 5.1 µM. Moreover, the “Ratio IC50” value in series [3] is given as 0.8.
For `COc1cccc(OC)c1C(=O)/C=C/c1ccc2ccccc2c1`, the IC50 in series [1] came out at 3.3 µM; in series [2], 3.4 µM. In addition, the “Ratio IC50” value in series [3] turned out to be 0.97.
For the molecule `O=C(/C=C/c1ccnc2ccccc12)c1cc(F)ccc1F`, the IC50 is 8.6 µM in series [1] and 3.7 µM in series [2]. In series [3], the “Ratio IC50” value came to 2.3.
`COc1ccc(C(=O)/C=C/c2ccc3ccccc3c2)cc1`: the IC50 in series [1] and in series [2] was over 17 µM each time.
Consider `COc1ccc(C(=O)/C=C/c2cccc3ccccc23)cc1OC`, for which the IC50 in series [1] is 5 µM; in series [2], 5.2 µM. In addition, the “Ratio IC50” value in series [3] is listed as 0.96.
Take `O=C(/C=C/c1cnc2ccccc2c1)c1ccc(F)c(F)c1`: the figures for the IC50 in series [1] and in series [2] were 5.8 µM and 8.5 µM, respectively. For the same molecule, the “Ratio IC50” value in series [3] was determined as 0.68.
Regarding `COc1ccc(C(=O)/C=C/c2ccc3ccccc3c2)c(OC)c1OC`, the IC50 in series [1] and in series [2] was over 14 µM each time.
